The results in this text go back to ChEMBL document CHEMBL3992503, “Developing piperlongumine-directed glutathione S-transferase inhibitors by an electrophilicity-based strategy” (Eur J Med Chem, 2017).

Active and inactive are the calls of the source. No cut-off for these calls is given here. A value given as a limit tells only on which side of the number the result lay.

Experiment [1] is described as follows: Inhibition of equine liver GST assessed as decrease in conjugation of CDNB to GSH preincubated with GSH for 30 mins followed by CDNB addition measured for 3 mins. Also noted: species or system Equus caballus. In short, it runs like this: (§1)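 CDNB–GSH conjugation by equine liver GST in 100 mM potassium phosphate pH 6.5 with 1 mM GSH. Enzyme and inhibitor preincubated 30 min at 37 °C. Reaction started with 1 mM CDNB (final) and followed at 340 nm for 3 min at 25 °C. Single-point inhibition at 100 (unit unclear); IC50 from sigmoidal fit of inhibition versus concentration.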

The next experiment is filed under the species Equus caballus. As to the kind of experiment: Inhibition of equine liver GST assessed as decrease in conjugation of CDNB to GSH at 100 uM preincubated with GSH for 30 mins followed by CDNB addition measured for 3 mins relative to control. In short, it runs like this: as §1
The nature of experiment [2]: Electrophilicity of the compound assessed as second-oder rate constant for reaction with cysteamine under pseudo-first-oder condition at 40 uM by spectrophotometric method. An outline of the steps:
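Compound fixed at 40 (unit unclear) with cysteamine 0.67–9 mM in 100 mM Tris-HCl pH 7.4 containing 2 mM EDTA–ethanol (v/v 2/1), 25 °C, pseudo-first-order conditions. Decay of compound followed spectrophotometrically at its absorbance maximum; second-order constant k2 derived from these runs.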

The test system of experiment [3] is A549. As to the kind of experiment: Inhibition of GST in human A549 cells at 25 uM after 1.5 hrs by DNs-CV probe based fluorescence microscopic method.
Experiment [4] is described as follows: Noncompetitive inhibition of equine liver GST using fixed GSH substrate concentration and varying levels of CDNB preincubated with GSH for 30 mins followed by CDNB addition measured for 3 mins by Lineweaver-Burk plot analysis. Also noted: species or system Equus caballus. An outline of the steps:
(§2)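 Equine liver GST in 100 mM potassium phosphate pH 6.5 with inhibitor at 0, 12.5, 25 or 50 (unit unclear). Varied substrate at 0.1–1 mM, other substrate fixed at 1 mM: GSH varied for line 1, CDNB for line 10. Preincubated 30 min at 37 °C, started with CDNB, A340 read for 3 min at 25 °C. Mean of triplicates on Lineweaver-Burk plots; Ki from intercept (CDNB) or slope (GSH) replots.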

In experiment [5] the target is T1, Glutathione S-transferase Mu 1 (Homo sapiens) (UniProt P09488).
T1 sequence (whole entry): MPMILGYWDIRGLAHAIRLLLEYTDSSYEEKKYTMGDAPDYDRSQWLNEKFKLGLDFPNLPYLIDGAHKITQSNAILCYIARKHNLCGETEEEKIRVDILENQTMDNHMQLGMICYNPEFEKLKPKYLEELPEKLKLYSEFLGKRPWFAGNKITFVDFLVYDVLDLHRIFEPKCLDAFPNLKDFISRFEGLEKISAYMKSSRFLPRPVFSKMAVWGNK
The experiment can be described thus: Inhibition of GSTM1 in human A549 cells assessed as potentiation of cisplatin-induced cytotoxicity at 5 uM preincubated for 2 hrs followed by cisplatin addition measured after 48 hrs in presence of DTT by MTT assay. In kind it is cell-based. An outline of the steps: (§3)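 A549 cells seeded at 3 × 10⁴ cells/mL and cultured 24 h. For line 6, DTT pretreatment (250, unit unclear) for 1 h. Compound added for 2 h, then cisplatin at 2.5, 5, 10 and 20 (unit unclear) for 48 h. MTT for 4 h at 37 °C in the dark, DMSO solubilisation, OD read at 570 nm.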

The test system of experiment [6] is A549. The experiment can be described thus: Inhibition of GST in human A549 cells at 25 uM after 1.5 hrs in presence of DTT by DNs-CV probe based fluorescence microscopic method.
Experiment [7] has as its target T1, Glutathione S-transferase Mu 1 (Homo sapiens). The experiment can be described thus: Inhibition of GSTM1 in human A549 cells assessed as potentiation of cisplatin-induced cytotoxicity by measuring combination index at 5 uM preincubated for 2 hrs followed by cisplatin addition measured after 48 hrs by MTT assay. It is filed as cell-based.
The target is the same in experiment [8]. As to the kind of experiment: Inhibition of GSTM1 in human A549 cells assessed as potentiation of cisplatin-induced cytotoxicity at 5 uM preincubated for 2 hrs followed by cisplatin addition measured after 48 hrs by MTT assay. It is filed as cell-based. In short, it runs like this: as §3
A short description of experiment [9]: Competitive inhibition of equine liver GST using varying levels of substrate GSH and fixed CDNB concentration preincubated with GSH for 30 mins followed by CDNB addition measured for 3 mins by Lineweaver-Burk plot analysis. Also noted: species or system Equus caballus. An outline of the steps:
as §2

Turning to `O=C1C=CCCN1C(=O)/C=C/c1ccc(C(F)(F)F)cc1`, the IC50 in experiment [1] stood at 41.6 µM. Also, the inhibition in the experiment listed under Equus caballus is 55.5%. In addition, the K in [2] stood at 1.35 M⁻¹ s⁻¹.
Turning to `COc1cc(/C=C/C(=O)N2CCC=CC2=O)cc(OC)c1OC` [PIPLARTINE], the IC50 in experiment [1] was more than 100 µM. For the same compound, in the experiment filed under Equus caballus, the inhibition worked out at 30.7%. For the same compound, the K in experiment [2] amounted to 0.46 M⁻¹ s⁻¹. In the experiment on A549 [3], the inhibition result was “inactive”.
Consider `COc1cc(/C=C/C(=O)N2CCCCC2=O)cc(OC)c1OC`, for which the IC50 in experiment [1] is more than 100 µM. For the same compound, in the experiment listed under Equus caballus, the inhibition came out at 15.4%. In experiment [2], the K was found to be 0.35 M⁻¹ s⁻¹.
As to `COc1cc(CCC(=O)N2CCCCC2=O)cc(OC)c1OC` [TETRAHYDROPIPLARTINE], the IC50 in experiment [1] was more than 100 µM. Further, in the experiment filed under Equus caballus, the inhibition stood at 0%.
In the case of `O=C1C=CCCN1C(=O)/C=C/c1cccc(C(F)(F)F)c1`, in experiment [1], the IC50 came to 50.1 µM. In the experiment listed under Equus caballus, the inhibition stood at 53%. Further, the K in experiment [2] turned out to be 1.13 M⁻¹ s⁻¹.
`COc1cc(/C=C/C(=O)N2CCC=C(Cl)C2=O)cc(OC)c1OC`: the IC50 in experiment [1] was more than 100 µM. Further, in the experiment listed under Equus caballus, the inhibition came to 30.8%. In addition, the K in experiment [2] came to 0.99 M⁻¹ s⁻¹.
For `O=C(/C=C/c1ccccc1C(F)(F)F)N1CCC=C(Cl)C1=O`, the IC50 in [1] is more than 100 µM. Besides, the inhibition in the experiment listed under Equus caballus is 40.3%. For the same compound, the K in [2] was determined as 0.67 M⁻¹ s⁻¹.
The like results for `O=C1C=CCCN1C(=O)/C=C/c1ccccc1C(F)(F)F` were, in that order, more than 100 µM, 31.5% and 0.39 M⁻¹ s⁻¹.
Turning to `C/C=C/C(=O)N1CCC=CC1=O`, in [1], the IC50 was more than 100 µM. Besides, in the experiment filed under Equus caballus, the inhibition was 8.2%. Also, in [2], the K amounted to 1.21 M⁻¹ s⁻¹.
Taken in the same sequence, the figures for `COc1cc(/C=C/C(=O)C2CCC=CC2=O)cc(OC)c1OC` (stereo not drawn) were more than 100 µM, 50.5% and 1.15 M⁻¹ s⁻¹.
Consider `O=C(/C=C/c1ccc(C(F)(F)F)cc1)N1CCC=C(Cl)C1=O`, for which the figures for the Ki in [4] and in experiment [9] were 24.7 µM and 7.8 µM, respectively. The inhibition result (in experiment [5]; with A549 [6]) was “inactive” in each case. In addition, the CI in [7] is less than 1. Moreover, in [1], the IC50 was 5.6 µM. Besides, the inhibition result (in [8]; in the experiment on A549 [3]) was “Active” in each case. In the experiment listed under Equus caballus, the inhibition is 74.7%. The K in [2] was determined as 2.64 M⁻¹ s⁻¹.
Take `O=C(/C=C/c1cccc(C(F)(F)F)c1)N1CCC=C(Cl)C1=O`: the IC50 in [1] came out at 10.5 µM. In addition, the inhibition in the experiment listed under Equus caballus was 71%. Moreover, the K in experiment [2] was found to be 2.53 M⁻¹ s⁻¹.
